Laboratory results from ChEMBL document CHEMBL1138932, “Synthesis and anti-hepatitis B virus activity of novel benzimidazole derivatives” (J Med Chem, 2006).
Active and inactive are the calls of the source. No cut-off for these calls is given here.

Legend:
HepG2 [1] = test: Selectivity index, CC50 for HepG2.2.15 cells/IC50 for HBV; format: functional
Method in brief: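 Ratio CC50/IC50. CC50 is the concentration giving 50% extinction of HepG 2.2.15 cells. IC50 is the concentration giving 50% inhibition of cytoplasmic HBV-DNA synthesis.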

HepG2 [2] = test: Cytotoxicity against HepG2.2.15 cells; format: functional; conditions: Homo sapiens
Method in brief: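 HepG 2.2.15 cells exposed to compound; CC50 taken as the concentration required for 50% extinction of the cells.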

Hepatitis B virus = test: Inhibition of HBV DNA replication; format: functional, organism-based
Method in brief: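 Antiviral assay in HepG 2.2.15 cells; read-out is cytoplasmic HBV-DNA synthesis. IC50 is the concentration giving 50% inhibition of HBV DNA synthesis.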

Row | SMILES | Selectivity index (HepG2 [1]) | CC50 (HepG2 [2]) [µM] | IC50 (Hepatitis B virus) [µM] | Activity (Hepatitis B virus)
1 | Cc1ccc(S(=O)(=O)n2c(CCN3C(=O)C=CC3=O)nc3cc(Cl)c(Cl)cc32)cc1 | 49 | 33 | 0.68 | 
2 | Cc1ccc(S(=O)(=O)n2c(CCCN3C(=O)c4ccccc4C3=O)nc3cc(Cl)c(Cl)cc32)cc1 | 38 | 13 | 0.34 | 
3 | CS(=O)(=O)n1c(CCN2C(=O)c3ccccc3C2=O)nc2cc(Cl)c(Cl)cc21 |  | 175 |  | inactive
4 | Cn1c(CCN2C(=O)c3ccccc3C2=O)nc2cc(Cl)c(Cl)cc21 | >1111 | > 1000 | 0.9 | 
5 | CC(C)c1ccc(S(=O)(=O)n2c(CCN3C(=O)c4ccccc4C3=O)nc3cc(Cl)c(Cl)cc32)cc1 | 24 | 17 | 0.7 | 
6 | CCCc1nc2cc(Cl)c(Cl)cc2n1C | 6 | 24.6 | 3.9 | 
7 | Cc1ccc(Cn2c(CCN)nc3cc(Cl)c(Cl)cc32)cc1 | 3 | 4 | 1.4 | 
8 | O=C1c2ccccc2C(=O)N1CCc1nc2cc(F)c(F)cc2n1S(=O)(=O)c1ccc(C(F)(F)F)cc1 | 3 | 11 | 3.2 | 
9 | Cn1c(CCc2ccccc2)nc2cc(Cl)c(Cl)cc21 |  | 15.3 |  | inactive
10 | O=C1c2ccccc2C(=O)N1CCc1nc2cc(Cl)c(Cl)cc2n1S(=O)(=O)c1ccc([N+](=O)[O-])cc1 | 4 | 181 | 50.2 | 
11 | Cc1ccc(S(=O)(=O)n2c(CCN3C(=O)c4ccccc4C3=O)nc3cc(Cl)c(Cl)cc32)cc1 | 299 | 867 | 2.9 | 
12 | O=C1c2ccccc2C(=O)N1CCc1nc2ccccc2n1S(=O)(=O)c1ccccc1 | 13 | 28 | 2.2 | 
13 | Cc1ccc(Cn2c(CCN3C(=O)c4ccccc4C3=O)nc3cc(Cl)c(Cl)cc32)cc1 | >714 | > 500 | 0.7 | 
14 | Cc1ccc(S(=O)(=O)n2c(N3C(=O)c4ccccc4C3=O)nc3cc(Cl)c(Cl)cc32)cc1 | 6 | 122 | 19.4 | 
15 | Nc1ccn([C@@H]2CS[C@H](CO)O2)c(=O)n1 [LAMIVUDINE] | >2632 | > 1000 | 0.38 | 
16 | Cn1c(CCC2CCCO2)nc2cc(Cl)c(Cl)cc21 (centres undefined) | 5 | 56 | 10.3 | 

Row | SMILES | Selectivity index (HepG2 [1]) | CC50 (HepG2 [2]) [µM] | IC50 (Hepatitis B virus) [µM] | Activity (Hepatitis B virus)
17 | O=C1c2ccccc2C(=O)N1CCc1nc2ccccc2n1S(=O)(=O)c1cccc(C(F)(F)F)c1 | 0.3 | 10 | 30.4 | 
18 | Cc1ccc(C(=O)n2c(CCN3C(=O)c4ccccc4C3=O)nc3cc(Cl)c(Cl)cc32)cc1 | >19 | > 1000 | 53.2 | 
19 | O=C1c2ccccc2C(=O)N1CCc1nc2cc(F)c(F)cc2n1S(=O)(=O)c1cccc([N+](=O)[O-])c1 | 71 | 10 | 0.14 | 
20 | Nc1ncnc2c1ncn2CCOCP(=O)(O)O [ADEFOVIR] | 156 | 203 | 1.3 | 
21 | O=C1c2ccccc2C(=O)N1CCc1nc2cc(Cl)c(Cl)cc2[nH]1 | 1 | 330 | 300 | 
22 | COc1ccc(S(=O)(=O)n2c(CCN3C(=O)c4ccccc4C3=O)nc3cc(Cl)c(Cl)cc32)cc1 | 26 | 189 | 7.2 | 
23 | Cc1ccc(S(=O)(=O)n2c(CCN3C(=O)c4ccccc4C3=O)nc3cc(F)c(F)cc32)cc1 | 26 | 31 | 1.2 | 
24 | Cc1ccc(S(=O)(=O)n2c(CCN3C(=O)c4ccccc4C3=O)nc3ccccc32)cc1 | 75 | 164 | 2.2 | 
25 | Cn1c(CCc2cccs2)nc2cc(Cl)c(Cl)cc21 |  | 16 |  | inactive
26 | Cc1ccc(S(=O)(=O)n2c(CN3C(=O)c4ccccc4C3=O)nc3cc(Cl)c(Cl)cc32)cc1 | 180 | 90 | 0.5 | 
27 | Cn1c(CCc2ccco2)nc2cc(Cl)c(Cl)cc21 |  | 5.9 |  | inactive
28 | Cn1c(CCC2CCCCC2)nc2cc(Cl)c(Cl)cc21 | >27 | > 500 | 18.5 | 
29 | Cc1ccc(S(=O)(=O)n2c(CCN3Cc4ccccc4C3=O)nc3cc(Cl)c(Cl)cc32)cc1 | 7 | 23 | 3.4 | 
30 | O=C1c2ccccc2C(=O)N1CCc1nc2cc(F)c(F)cc2n1S(=O)(=O)c1ccccc1[N+](=O)[O-] | 120 | 77 | 0.64 | 
31 | Cn1c(CCc2ccncc2)nc2cc(Cl)c(Cl)cc21 | 8 | 35.8 | 4.6 | 
